Screens (PubChem)
Rows were chosen to be rich in hits. Some 2% of all compounds tested hit in one or more screens of this group.
STAT3 inh: reduces IL-6 driven STAT3 reporter signal. hit rate 0.89% among 190,000. U3A cells, IL-6 STAT3-luciferase reporter, luminescence; host cell line lacks STAT1. inhibition, % at 5.5 µM;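 active means inhibition above the mean inhibition across all screened compounds plus 3 SD, cut at about 44% in these data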;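 further: 0% = DMSO only wells and 100% = 100 µM nifuroxazide control wells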
STAT3 act-1: STAT3 signaling activation; hit rate 0.91% among 190,000; activation (% of control), % at 5.6 µM; U3A cells, IL-6 STAT3-luciferase reporter, luminescence; 100% = signal with IL-6 EC80 alone;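 active means activation above the screen-wide mean of compound activation plus 3 SD, cut at about 130% in these data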;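 further: 0% = background luminescence of wells with medium and substrate only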
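Test system: STAT3-luciferase reporter U3A cells; Detection: reporter luminescence signal; Times: 1 h compound pre-exposure, 6 h IL-6 stimulation, 37 °C; Benchmarks: IL-6-only high control; Also added: IL-6 stimulus at 33 ng/mL final.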
STAT1 blocker: inhibitors of IFN-gamma induced STAT1 signaling; hit rate 0.35% among 200,000; AID 920; inhibition, % at 5.5 µM; NIH 3T3 STAT1-luciferase reporter, luminescence;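 active means inhibition above a set limit, the mean inhibition across all tested compounds plus 3 SD, cut at about 34% in these data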;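 further: 0% = IFN-gamma with DMSO and 100% = IFN-gamma with 300 µM nifuroxazide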
HSP90 inh: HSP90 refolding inhibition in rabbit reticulocyte lysate | luciferase refolding luminescence, 3 h | inhibition, % at 5.6 µM | hit rate 0.91% among 290,000;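 active means inhibition above the screen-wide mean plus 3 SD, computed separately per campaign, cut at about 16% in these data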;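 further: 0% = DMSO wells and 100% = 60 µM geldanamycin wells; inhibitors lower the luminescence because luciferase stays unfolded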
STAT3 act-2: STAT3 activation, confirmation assay; shares compounds with STAT3 act-1; U3A STAT3-luciferase reporter, IL-6 potentiation, luminescence; U3A cells lack STAT1; 100 means same as IL-6 alone; potentiation (% of control), % at 5.7 µM; hit rate 64% among 1,200;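 active means percent activation of the STAT3 luciferase reporter above a set limit taken from the earlier primary screen, cut at about 130% in these data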;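 further: 0% = background signal of medium plus substrate and 100% = median of IL-6 with DMSO wells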
NFkB act 2: activates NF-kappaB, counter-screen to STAT3 activators; activation (% of control), % at 5.7 µM; AID 1309; hit rate 11% among 1,200; human cells, NF-kappaB reporter activation; shares compounds with STAT3 act-1; in the data active means activation above about 120%;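 further: reporter induced by TNF-alpha stimulation; 100% = median of stimulated DMSO wells and 0% = no signal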
STAT1 act: counter-screen for STAT3 activators: STAT1 activation; NIH 3T3 STAT1-luciferase reporter, IFN-gamma, luminescence; hit rate 13% among 1,200; AID 1318; activation (% of control), % at 5.7 µM; shares compounds with STAT3 act-1;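 active means activation above the solvent-only control well mean plus 3 SD, set per screening run, cut at about 120% in these data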;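 further: 100% = IFN-gamma with DMSO median signal so 100% means no change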
An asterisk follows results filed as active; nt = no result shown.

SMILES | STAT3 inh | STAT3 act-1 | STAT1 blocker | HSP90 inh | STAT3 act-2 | NFkB act 2 | STAT1 act
Cc1c(C(C)C)c(=O)n(-c2ccc(S(=O)(=O)N3CCOCC3)cc2)n1C | -1.3 | 103.0 | 2.0 | -2.4 | nt | nt | nt
COc1ccc(/C=C/C(=O)c2cc(F)ccc2OC(=O)c2ccccc2OC)cc1OC | -44.6 | 156.0* | -3.1 | 2.9 | 113.8 | 168.2* | 107.6
c1ccc(-c2cc3ccccc3nc2N2CCCC2)cc1 | -38.0 | 136.4* | 19.0 | 2.1 | 95.3 | 102.9 | 97.5
Nn1c(SCc2c(F)cccc2F)nnc1-c1ccccn1 | nt | nt | nt | 3.1 | nt | nt | nt
CCOC(=O)C1(CC2CCCCO2)CCN(Cc2cc3ccccc3[nH]2)CC1 (configuration not stated) | -48.7 | 143.8* | 19.2 | -0.3 | 135.8* | 104.2 | 95.1
CCN(CC)C(=O)Cn1cc(S(=O)(=O)CC(=O)Nc2ccc(F)cc2F)c2ccccc21 | nt | nt | nt | -7.0 | nt | nt | nt
CC(=O)c1cccc2c(O)c(C3=Nc4ccccc4C3=O)[nH]c12 | -41.7 | 138.4* | -5.0 | 5.8 | 151.8* | 136.4* | 181.1*
CCOc1ccccc1C(=O)Nc1cc(Cl)ccc1O | -16.1 | 114.6 | 2.3 | 0.0 | nt | nt | nt
COc1cc2c(cc1OC)-c1cc(N3CCCc4ccccc43)nc(=O)n1CC2 | -51.8 | 148.7* | 2.9 | -0.7 | 133.4* | 102.6 | 96.3
CCOC(=O)c1cc(C#N)c(SCC(=O)OC)[nH]c1=O | nt | nt | nt | 5.7 | nt | nt | nt
COc1ccc(Nc2nc(-c3ccccc3)c(C(=O)Nc3cccnc3)s2)cc1 | 5.5 | 95.4 | -13.8 | 2.6 | nt | nt | nt
COc1ccccc1-c1cc(C(=O)N/N=C/c2ccc(C)s2)c2ccccc2n1 | -49.1 | 138.7* | 8.6 | 3.0 | 137.4* | 100.7 | 105.5
Cc1cccc(Cl)c1NC(=O)N1CCCN(c2nc3ccc(Cl)cc3s2)CC1 | nt | nt | nt | 2.8 | nt | nt | nt
C#CCOCCOCCOCCNc1nc(N2CCN(C(=O)[C@H](Cc3cc4ccccc4[nH]3)n3cc([C@@H](N)C(C)CC)nn3)CC2)nc(N2CCN(C(=O)[C@H](CCCCN)n3cc([C@@H](N)CO)nn3)CC2)n1 (some centres not stated) | nt | nt | -8.1 | 12.1 | nt | nt | nt
C=CCn1c(SCC#N)nc2ccccc2c1=O | -37.1 | 136.2* | -6.2 | -4.2 | 121.9 | 99.5 | 103.7
COc1ccc(CCNc2cc(N3CCN(C(=O)c4ccc(C)cc4)CC3)ccc2[N+](=O)[O-])cc1OC | 8.1 | 91.7 | 7.9 | 1.9 | nt | nt | nt
Cc1nc2ccccc2n1CC(O)COc1ccc(Br)cc1 (configuration not stated) | 21.7 | 84.1 | 22.7 | 1.6 | nt | nt | nt
Cc1ccccc1C(=O)Oc1ccccc1N1C(=O)C2CC=CCC2C1=O (configuration not stated) | -0.2 | 98.3 | 16.7 | -4.9 | nt | nt | nt
C/C(=N\Nc1nc(C)cc(C)n1)c1ccc(N2CCOCC2)cc1 | 9.6 | 98.2 | -3.3 | 0.0 | nt | nt | nt
CC(=O)n1cc(C(C[N+](=O)[O-])SCCN)c2ccccc21 (configuration not stated) | -47.2 | 140.6* | 2.3 | 2.6 | 137.5* | 113.2 | 97.7
COc1ccc(C(C[N+](=O)[O-])c2c(C)[nH]c3ccccc23)cc1OC (configuration not stated) | -47.6 | 138.5* | 15.5 | 11.9 | 111.1 | 102.4 | 95.4
COc1ccccc1C(=O)Nc1cc2cc(Br)ccc2oc1=O | -44.3 | 137.4* | -3.9 | -0.5 | 137.7* | 114.1 | 133.9*
Cc1coc(NC(=O)CSc2nc(-c3ccc(Cl)cc3)cc(C(F)(F)F)c2C#N)n1 | -36.6 | 137.7* | 0.0 | 0.3 | 130.4 | 104.5 | 102.6
COc1cccc(-c2cn3nc4c(nc3n2)CCCC4)c1 | 15.7 | 88.4 | -65.9 | -0.6 | nt | nt | nt
O=C(NC1CCCc2ccccc21)c1cccc(S(=O)(=O)N2CCOCC2)c1 (configuration not stated) | -11.6 | 110.8 | 0.0 | -1.1 | nt | nt | nt
SMILES | STAT3 inh | STAT3 act-1 | STAT1 blocker | HSP90 inh | STAT3 act-2 | NFkB act 2 | STAT1 act
COc1ccc2c(c1)c1nnc(SC)nc1n2C | -64.9 | 159.9* | -26.7 | -1.8 | 171.0* | 113.1 | 127.9*
COc1cccc(CC2(CO)CCCN(Cc3cc4ccccc4[nH]3)C2)c1 (configuration not stated) | -49.6 | 147.8* | 10.9 | -1.2 | 145.2* | 100.0 | 88.9
NS(=O)(=O)c1ccc(CNC(=O)Cc2ccccc2[N+](=O)[O-])cc1 | nt | nt | nt | 4.4 | nt | nt | nt
Cc1ccc(-n2[nH]c(C)c(/C=C3/C=Nc4ccccc43)c2=O)cc1C | -54.3 | 149.1* | 0.8 | 4.2 | 137.6* | 109.3 | 110.9
COc1ccc(-c2cc(C(=O)N3CCOCC3)c3cc(C)ccc3n2)cc1 | -2.4 | 105.7 | -7.8 | 0.6 | nt | nt | nt
Cc1ccsc1-c1ccnc(-n2cccc2)n1 | -43.0 | 146.5* | -5.3 | -0.7 | 128.4 | 105.3 | 102.0
Cc1ccc(CNC(=O)Cc2csc(Nc3nc(=S)[nH]c4ccccc34)n2)cc1 | -40.2 | 141.2* | 4.5 | -2.0 | 133.3* | 104.4 | 97.2
COCCNc1nc2c(c(=O)n(C)c(=O)n2C)n1Cc1cccc(C)c1 | 29.6 | 79.4 | 33.7 | -1.6 | nt | nt | nt
O=C(NCCn1c(C(F)(F)F)nc2ccccc21)[C@H]1CCCN1c1nc(CN2CCCCC2)cs1 | nt | nt | nt | -5.6 | nt | nt | nt
C#CCn1c(=NC(=O)c2ccc(S(=O)(=O)N3CCc4ccccc4C3)cc2)sc2cc(S(N)(=O)=O)ccc21 | -57.1 | 143.9* | -0.6 | 1.0 | 138.0* | 113.1 | 102.5
Cc1ccc(NC(=O)c2ccc3c(c2)OCCO3)cc1S(=O)(=O)Nc1cccc(Cl)c1 | 9.3 | 96.3 | -15.0 | 4.0 | nt | nt | nt
COc1cc(C2C(C#N)=C(N)Oc3cc4c(cc32)OCO4)cc(OC)c1OC (configuration not stated) | -45.9 | 146.9* | 10.7 | -1.1 | 118.4 | 162.1* | 107.4
Cc1ccc(/C=N/NC(=O)Cc2c[nH]c3ccccc23)c(C)c1 | -40.9 | 141.8* | 0.9 | -0.3 | 129.6 | 100.8 | 90.8
CCOC(=O)NC(CC(=O)O)c1ccc(OC)c(OC)c1 (configuration not stated) | 1.3 | 102.8 | -0.9 | -1.3 | nt | nt | nt
CCC(=O)N=c1sc2cc(F)cc(F)c2n1C | -44.1 | 140.1* | -5.3 | -0.2 | 125.3 | 108.3 | 139.2*
COc1ccc(-n2c(SCC(=O)NCc3ccco3)nc3c([nH]c4ccccc43)c2=O)cc1 | -53.5 | 153.8* | 17.3 | -0.8 | 136.6* | 103.6 | 106.1
Cc1ccc(C)c(/C=N/Nc2ccccn2)c1 | -48.9 | 140.3* | -27.4 | -1.7 | 126.6 | 105.8 | 127.6*
Cc1ccc(C)c(S(=O)(=O)Nc2cc(SCC(=O)O)c(O)c3ccccc23)c1 | -55.5 | 143.0* | 7.0 | -2.9 | 145.6* | 104.9 | 107.8
Cc1cccc(-c2nc(CS(=O)CC(=O)NC3CCCCC3)c(C)o2)c1 (configuration not stated) | nt | nt | nt | 0.6 | nt | nt | nt
Cc1c(C(=O)NCCCN2CCOCC2)sc2nc(-c3ccc(F)cc3)cn12 | 23.9 | 83.7 | -3.5 | -2.6 | nt | nt | nt
NNc1nc2c(Cl)ccc(Cl)c2s1 | -50.5 | 145.9* | 16.8 | -0.3 | 124.8 | 103.3 | 89.5
